Results as given in ChEMBL document CHEMBL1154897, “HPLC-based activity profiling: discovery of piperine as a positive GABA(A) receptor modulator targeting a benzodiazepine-independent binding site” (J Nat Prod, 2010).
Active and inactive are the calls of the source. No cut-off for these calls is given here.

Tests used:
[1] = system: Oocyte; experiment: Activation of rat GABA alpha-1-beta-2-gamma-2 receptor expressed in xenopus oocytes assessed as potentiation of GABA-induced chloride current at 100 uM after 90 secs by two […] electrode voltage clamp assay; format: cell-based
How it was run: (§1)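 Rat α1, β2, γ2S cRNAs (1:1:10) injected into collagenase-defolliculated Xenopus oocytes, stored at 18 °C in ND96, recorded on days 1–5. Two-microelectrode voltage clamp at −70 mV. Bath: 90 mM NaCl, 1 mM KCl, 1 mM MgCl2, 1 mM CaCl2, 5 mM HEPES, pH 7.4. Cells with maximal currents > 3 μA discarded. Solutions delivered by automated fast perfusion.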

[2] = system: Oocyte; experiment: Activation of rat GABA alpha-1-beta-2-gamma-2 receptor expressed in xenopus oocytes assessed as potentiation of chloride current at 100 uM after 90 secs by two […] electrode voltage clamp assay; format: cell-based; how it was run: as §1
[3] = system: Oocyte; experiment: Activation of rat GABA alpha-1-beta-2-gamma-2 receptor expressed in xenopus oocytes assessed as potentiation of GABA-induced chloride current at 100 uM after 90 secs by two […] electrode voltage clamp assay in presence of 1 uM Diazepam; format: cell-based; how it was run: as §1
[4] = Displacement of [3H]-flumazenil from GABAA receptor
[5] = system: Oocyte; experiment: (§2) Activation of rat GABA alpha-1-beta-2-gamma-2 receptor expressed in xenopus oocytes assessed as potentiation of GABA-induced chloride current after 90 secs by two […] electrode voltage clamp assay; format: cell-based
How it was run: (§3)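 Xenopus oocytes injected with rat α1, β2, γ2S cRNAs (1:1:10), kept at 18 °C in ND96, recorded days 1–5. Two-electrode voltage clamp at −70 mV in bath containing 90 mM NaCl, 1 mM KCl, 1 mM MgCl2, 1 mM CaCl2, 5 mM HEPES, pH 7.4. Compound (1–300 μM) preapplied 90 s, then coapplied with GABA EC5–10 by fast perfusion. Values n = 3.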

[6] = as §2; format: cell-based; details: Oocyte; how it was run: as §3
[7] = system: Oocyte; experiment: Activation of rat GABA alpha-1-beta-2-gamma-2 receptor expressed in xenopus oocytes assessed as potentiation of GABA-induced chloride current at 300 uM after 90 secs by two […] electrode voltage clamp assay; format: cell-based; how it was run: as §1
[8] = system: Oocyte; experiment: Activation of rat GABA alpha-1-beta-2-gamma-2 receptor expressed in xenopus oocytes assessed as potentiation of GABA-induced chloride current at 300 uM after 90 secs by two […] electrode voltage clamp assay relative to control in presence of flumazenil; format: cell-based; how it was run: as §1

Structure (SMILES)	Activity [1] [%]	Activity [2]	Activity [3] [%]	IC50 [4] [µM]	Activity [5]	EC50 [6] [µM]	Activity [7] [%]	Activity [8] [%]
CC(C)CNC(=O)/C=C/C=C/c1ccc2c(c1)OCO2	-10	inactive						
O=C(/C=C/C=C/c1ccc2c(c1)OCO2)N1CCCCC1 [PIPERINE]	226	inactive	391	1200	Dose-dependent effect	52	302	334
O=C(CCCC/C=C/c1ccc2c(c1)OCO2)N1CCCCC1	32	inactive						
O=C(/C=C/CCc1ccc2c(c1)OCO2)N1CCCCC1 [PIPERANINE]	138	inactive			Dose-dependent effect	56	187	
O=C(/C=C/C=C/c1ccc2c(c1)OCO2)N1CCCC1	-29	inactive						
